Screening data as filed in PubChem.
Rows were chosen to be rich in hits. Some 1.4% of all compounds tested hit in one or more screens of this group.
CAL PDZ FP-1: inhibitors of human CAL PDZ peptide binding. Q9HD26. AID 504414. purified CAL PDZ, TMR-peptide fluorescence polarization, 1 h. inhibition, % at 20 µM. 330,000 compounds, 0.02% hits;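 active = highest replicate inhibition of at least 40%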
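Read-out basis: mP drop reported as inhibition | Assay system: Tagged CAL PDZ protein CerCALP, purified | Benchmarks: Unlabelled peptide for full inhibition, DMSO wells as neutral | Schedule: 1 h incubation at room temperature before polarization reading | Buffer or medium: Sodium phosphate/NaCl buffer pH 7.4 with TCEP, IgG, Thesit | Doses: Single point, 20 µM | Measured by: Fluorescence polarization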
DDE Tn6 FP inh: inhibitors of Tn6 peptide binding to human fibrin DD(E); P02675; Fibrin DD(E) TRITC-Tn6 fluorescence polarization displacement; inhibition, % at 8.3 µM; 370,000 compounds, 0.21% hits;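 active = inhibition above a per-campaign cutoff: mean of compounds within control limits plus 3 SD, cut at about 15% in these data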
Target sequence (P02675 whole entry, looked up): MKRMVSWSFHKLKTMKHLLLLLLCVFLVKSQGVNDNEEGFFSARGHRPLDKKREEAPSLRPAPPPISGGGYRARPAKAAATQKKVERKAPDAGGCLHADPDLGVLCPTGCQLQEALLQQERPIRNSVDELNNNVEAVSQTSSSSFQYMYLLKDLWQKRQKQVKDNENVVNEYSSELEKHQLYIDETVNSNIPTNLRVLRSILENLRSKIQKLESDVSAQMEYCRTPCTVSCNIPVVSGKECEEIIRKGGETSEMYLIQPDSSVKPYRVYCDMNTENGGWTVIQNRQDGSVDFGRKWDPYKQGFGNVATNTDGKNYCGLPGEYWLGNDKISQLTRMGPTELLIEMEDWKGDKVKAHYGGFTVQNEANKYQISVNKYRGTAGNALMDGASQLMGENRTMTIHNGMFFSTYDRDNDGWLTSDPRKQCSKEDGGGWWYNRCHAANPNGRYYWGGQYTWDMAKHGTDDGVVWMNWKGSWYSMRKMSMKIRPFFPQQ
Arr AP2 block: human beta-arrestin and AP2 interaction inhibition; FITC-arrestin peptide / GST-AP2 beads, flow cytometry; AP2 beta2 appendage carries R879A mutation; 340,000 compounds, 0.31% hits; inhibition, % at 10 µM;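 active = inhibition above a set limit, near 3 SD of compounds lacking own fluorescence, cut at about 54% in these data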
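Assay system: GST-AP2 R879A bound to glutathione beads, E. coli-expressed; Medium: PBS with 0.05% Tween 20 and 0.1% BSA; Also added: fluorescein-tagged arrestin peptide at 50 nM final; Timing: 12 min plus 1 h, RT; Measured by: flow cytometry, FL1 (488/535 nm); Evaluation: percent drop in bead-associated FITC signal.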
DDE Tn7 FP inh: DD(E)-Tn7 binding inhibition, primary FP screen | P02675 | FP displacement of FITC-Tn7 peptide from fibrin DD(E); 0% = median of compound wells per plate | inhibition, % at 8.3 µM | 370,000 compounds, 0.13% hits;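 active = inhibition above the mean of compounds falling within the control limits plus 3 SD of them, cut at about 14% in these data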
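Measure: % inhibition scaled between sample-field median and high-control FP; Test system: human fibrin DD(E); Quantity: 2 µM final DD(E) protein; Doses: one dose, 8.3 µM nominal; Schedule: compound with protein 10 min, then 3 h after probe, room temperature; Detection: fluorescence polarization; Medium: Tris buffer with calcium and detergent, pH 7.8.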
CAL PDZ FP-2: inhibitors of human CAL PDZ peptide binding; Q9HD26; 300,000 compounds, 0.92% hits; inhibition, % at 24.9 µM; purified CAL PDZ, TMR-peptide fluorescence polarization, 1 h;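 active = mean inhibition of at least 30% with at least half of replicates also reaching 30%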
DDE Tn6 FP ctr: counter-screen for inhibitors of Tn6 peptide binding to fibrin DD(E); shares compounds with DDE Tn6 FP inh; TRITC-Tn6 fluorescence polarization displacement; 0% = median of compound wells, not DMSO; inhibition, % at 8.3 µM; 680 compounds, 2% hits; AID 720621;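 active = inhibition above the mean of test compounds lying between the control limits plus 3 SD of those, cut at about 14% in these data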
DDE Tn6 confirm: DD(E)-Tn6 binding inhibition, FP confirmation; shares compounds with DDE Tn6 FP inh; FP displacement of TRITC-Tn6 peptide from DD(E); 0% = per-plate median of test wells; inhibition, % at 8.3 µM; 680 compounds, 10% hits; AID 720631;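 active = inhibition above the mean of compounds lying within the control limits plus 3 SD, cut at about 16% in these data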
Numbers stand for hits; - = inactive; . = no result given.

SMILES	CAL PDZ FP-1	DDE Tn6 FP inh	Arr AP2 block	DDE Tn7 FP inh	CAL PDZ FP-2	DDE Tn6 FP ctr	DDE Tn6 confirm
FC(F)(F)c1ccc(Cn2ccc3ccc(-c4ccc5ccn(Cc6ccccc6)c5c4)cc32)cc1	.	-	.	-	.	.	.
c1ccc2c(c1)CCN(C1=Nc3cccc4cccc1c34)C2	-	18	-	-	-	-	63
C/C(=N\NC(=O)COc1cccc(Cl)c1)c1ccc2c(c1)OCCO2	-	-	-	-	-	.	.
CCCC1CCC2(CC1)CCC2OC(=S)Nc1ccccc1Cl (stereo not given)	.	-	.	-	.	.	.
CN1CCN(c2ccc3c(c2)Oc2ccccc2CN(Cc2cn(Cc4ccc(C(F)(F)F)cc4)nn2)S3(=O)=O)CC1	.	-	.	-	.	.	.
O=C(Nc1ccccc1)N1CCN(Cc2ccc3c(c2)OCO3)CC1	-	-	-	-	-	.	.
COc1ccc(-c2nnc3c4ccccc4c(C)nn23)cc1S(=O)(=O)N1CCN(CCO)CC1	-	23	-	-	-	-	-
CCN(CC(=O)NC1CCCC1)S(=O)(=O)c1ccc(Br)cc1	-	16	-	-	-	-	-
O=C(CCc1nc(-c2ccccc2F)no1)NCCc1cccc(F)c1	.	-	.	-	.	.	.
O=c1ccc2c(-c3ccccc3)c3ccc(O)cc3oc-2c1	.	68	-	-	-	53	38
CCCCOc1ccc(C(=O)n2ccc3ccc(-c4ccc5ccn(Cc6cccc(C(=O)OC)c6)c5c4)cc32)cc1	.	-	.	-	.	.	.
COC(=O)C1CCCN(C(=O)C(Cc2ccc3c(c2)OCO3)NC(C)=O)C1 (stereo not given)	.	-	.	-	.	.	.
CC(NCc1cccnc1)c1ccccc1 (stereo not given)	-	16	-	-	-	-	-
CCCn1nc(C(=O)Nc2nc(-c3ccccn3)cs2)c2ccccc2c1=O	-	-	-	-	-	.	.
Cc1ccc(C(=O)NC(=S)Nc2cc(C(F)(F)F)ccc2Cl)cc1	-	-	-	-	-	.	.
Cc1c(C)n(C)c2ccc(C(=O)NCc3cccs3)cc12	-	35	-	-	.	-	-
COc1ccc(S[C@]2(C(=O)N(C)C)CC(=O)N(C(=O)Nc3ccc(C)c(Cl)c3)[C@@H]2c2ccc(OC)cc2)cc1	.	-	.	-	.	.	.
O=C1CC(Nc2ccc(N3CCOCC3)cc2)C(=O)N1Cc1ccccc1 (stereo not given)	-	20	-	-	-	-	-
O=C(COC(=O)CCCCCN=C1NS(=O)(=O)c2ccccc21)Nc1ccc(Cl)c(Cl)c1	-	29	-	-	-	-	-
CC1=CC(c2ccccc2)n2nc(NS(=O)(=O)c3ccc(C)cc3)nc2N1 (stereo not given)	-	-	-	-	-	.	.
CCC(C)[C@H](NC(=O)NCc1ccc(Cl)cc1)C(=O)OC (stereo not given in full)	-	17	-	-	-	-	-
COc1cc([N+](=O)[O-])cc(/C=C2/SC(=S)N(Cc3ccccc3)C2=O)c1O	-	56	-	-	.	-	34
COC(=O)C1CN(Cc2ccc(OC)cc2)CCS(=O)(=O)N1Cc1ccccc1 (stereo not given)	.	-	.	-	.	.	.
CNS(=O)(=O)/C=C/c1ccccc1CCNC(=O)OC(C)(C)C	.	-	.	-	.	.	.
CCC(CC)C(=O)Nc1cccc(C(=O)Nc2ccc(S(=O)(=O)Nc3ccc(C)cc3)cc2)c1	-	19	-	-	.	-	-
SMILES	CAL PDZ FP-1	DDE Tn6 FP inh	Arr AP2 block	DDE Tn7 FP inh	CAL PDZ FP-2	DDE Tn6 FP ctr	DDE Tn6 confirm
Cc1cc2cc(CNC(=O)c3ccc(S(=O)(=O)N4CCCC4)cc3)ccc2n1C	-	60	-	-	-	-	-
CN(C(=O)c1ccccc1Cl)c1ccccc1	.	15	-	-	-	-	-
Cn1cccc1C(=O)NC(=O)COC(=O)CCNS(=O)(=O)c1ccc(Cl)cc1	-	16	-	-	-	-	-
CCN(CC)S(=O)(=O)c1ccc(C(=O)NCc2ccc3c(c2)OCO3)cc1	-	-	-	-	-	.	.
O=C(CCc1ccccc1)Nc1nncs1	.	-	-	-	-	.	.
O=C(O)Cn1nc(-c2ccc(F)cc2)oc1=O	-	-	-	-	-	.	.
CCOC(=O)C1=NOC(C(=O)Nc2cc(C)cc(C)c2)(C(=O)C2CC2)C1 (stereo not given)	.	-	.	-	.	.	.
CN(C)c1ccc2nc3c(=O)[nH]c(=O)nc-3n(CC(O)C(O)C(O)CO)c2c1 (stereo not given)	-	73	-	-	.	-	-
Cc1ccc(C(=O)NCC(=O)OC(C)C(=O)NC2CCCc3ccccc32)cc1 (stereo not given)	-	16	-	-	.	-	-
CC1(OC(=O)c2ccco2)C(=O)C=C2C=C(C3CC3)OC=C2C1=O (stereo not given)	-	28	-	-	-	-	18
O=c1oc2ccccc2cc1C1=Nn2c(nnc2-c2cccnc2)SC1	-	15	-	-	-	-	-
COc1cc(OC)cc(C(=O)Nc2ccc(S(=O)(=O)Nc3cnc4ccccc4n3)cc2)c1	.	-	-	-	.	.	.
COC(=O)c1c[nH]c(=O)c2ccccc12	-	16	-	-	-	-	-
Cc1ccc2nc3sc(C(=O)N4CCN(C)CC4)cc3cc2c1	.	-	.	-	.	.	.
Cc1cc(NS(=O)(=O)c2ccc(NC(=O)CSc3nc4sc(C)c(C)c4c(=O)n3Cc3ccco3)cc2)nc(C)n1	.	-	.	-	.	.	.
COc1nc(-c2ccccc2Cl)ccc1C#N	-	18	-	-	.	-	-
CCN(c1ccccc1)S(=O)(=O)c1cc(C(=O)NCC(c2ccc(OC)cc2)N(C)C)ccc1C (stereo not given)	-	17	-	-	.	-	-
COc1ccc(NC(=S)NCCN2CCOCC2)cc1	-	-	-	-	-	.	.
O=[N+]([O-])c1ccc(N2CCN(Cc3ccccc3)CC2)nc1	.	-	-	-	-	.	.
Cc1ccc2c(c1)C1CS(=O)(=O)N(CC(C)C)C(=O)N1C2 (stereo not given)	.	-	.	-	.	.	.
COc1ccc(C(CNC(=O)C(=O)NC2CCCCC2)N2CCN(C)CC2)cc1 (stereo not given)	-	16	-	-	-	-	-
CCN(CC)S(=O)(=O)c1ccc(C(=O)NCc2ccc3c(c2)cc(C)n3C)cc1	-	80	-	-	-	-	-
O=C(NC(c1ccccc1)c1ccccc1)N1CCOCC1	-	16	-	-	-	-	-
